Assay results from different studies.
Each line is one published result; the experiments were not run side by side.
Read-out: cell growth or viability

SMILES	cell line	method	tested at	time	endpoint	value
O=C(C=Cc1ccccc1)Nc1cccc(-c2ccnc(N3CCOCC3)c2)c1	HeLa	MTT	5 µM		inhibition	28.4%
Cc1c(C(=O)O)ccc2c3n(nc12)[C@@H]1[C@H](C3)N(CC2CC2)[C@@]2(C(=O)Nc3cc(Cl)ccc32)[C@H]1c1cccc(Cl)c1F	U2OS	resazurin			GI50	> 2 µM
Cc1cccc(/C=C/C(=O)Nc2cccc(-c3ccnc(N4CCOCC4)c3)c2)c1	HeLa	MTT	5 µM		inhibition	24.1%
C=C(C)[C@@H]1CC[C@@H](C)C[C@H]1OCc1ccc(OC)cc1	HeLa	MTT	30 µM	72 h	inhibition	54%
Cc1nc(Nc2ccc3c(c2)C(C)(C)C(=O)N3C)c2ccccc2n1	H22	MTT			IC50	24.1 µM
C=C(COCc1ccc(OC)cc1)[C@@H]1CC[C@@H](C)C[C@H]1OCc1ccc(OC)cc1	HeLa	MTT	10 µM	72 h	inhibition	39.2%
C=CC(=O)NC1CCN(c2ncc3ncnc(Nc4ccc(Oc5ccc6c(c5)ncn6C)c(C)c4)c3n2)CC1	LS-411N				EC50	0.0116 µM
C=C(COCc1ccccc1)[C@@H]1CC[C@@H](C)C[C@H]1OCc1ccccc1	HeLa	MTT	10 µM	72 h	inhibition	40.4%
COc1cc2ncnc(Nc3ccc4c(c3)/C(=C/c3cccc(Cl)c3)C(=O)N4C)c2cc1OC	H22	MTT			IC50	3.84 µM
C[C@@H]1CC[C@@H]([C@](C)(O)CNCc2cccc(F)c2)[C@H](OCc2ccccc2)C1	HeLa	MTT	10 µM	72 h	inhibition	72.5%
Cc1nc(Nc2ccc3c(c2)/C(=C/c2ccccc2Cl)C(=O)N3)c2ccccc2n1	H22	MTT			IC50	2.14 µM
Cc1cccc(/C=C/C(=O)Nc2cc(-c3ccnc(N4CCC(O)CC4)c3)ccn2)c1	HeLa	MTT	5 µM		inhibition	74.2%
C[C@@H]1CC[C@@H]([C@](C)(O)Cn2cnc3ccccc32)[C@H](OCc2ccccc2)C1	HeLa	MTT	10 µM	72 h	inhibition	32.1%
O=C(C=Cc1ccccc1)Nc1cc(-c2ccnc(N3CCOCC3)c2)ccn1	HeLa	MTT	5 µM		inhibition	74%
C#Cc1nc(C2=C(C)C(OC(=O)CCC)/C(=N/OC(=O)CCC)C2)cs1 (stereo not shown)	U2OS				CC50	5.95 µM
O=C(/C=C/c1cccc(F)c1)Nc1cc(-c2ccnc(N3CCC(O)CC3)c2)ccn1	HeLa	MTT	5 µM		inhibition	85%
C[C@@H]1CC[C@@H]([C@](C)(O)CNCc2cccc3ccccc23)[C@H](OCc2ccccc2)C1	HeLa	MTT	30 µM	72 h	inhibition	86.8%
Cc1cccc(/C=C/C(=O)Nc2cccc(-c3ccnc(N4CCC(O)CC4)c3)c2)c1	HeLa	MTT	5 µM		inhibition	54.9%
CCN1[C@@H](C(=O)NC23CCC(C(=O)O)(CC2)CC3)[C@H](c2cccc(Cl)c2F)[C@]2(C(=O)Nc3cc(Cl)ccc32)C12CCCCC2	U2OS	resazurin		72 h	GI50	0.703 µM
